Source: paper PMC11003496 (Journal of Enzyme Inhibition and Medicinal Chemistry, 2023)
Like-named read-outs stand apart in the source and are kept apart here. Values belong to the molecule of their own block, whether it stands above or below them.

Assays:
COX-1 = molecular target: T1, COX-1 (Ovis aries, UniProt P05979); assay: In vitro COX-1 inhibition; type: biochemical
T1 sequence (P05979 25-600): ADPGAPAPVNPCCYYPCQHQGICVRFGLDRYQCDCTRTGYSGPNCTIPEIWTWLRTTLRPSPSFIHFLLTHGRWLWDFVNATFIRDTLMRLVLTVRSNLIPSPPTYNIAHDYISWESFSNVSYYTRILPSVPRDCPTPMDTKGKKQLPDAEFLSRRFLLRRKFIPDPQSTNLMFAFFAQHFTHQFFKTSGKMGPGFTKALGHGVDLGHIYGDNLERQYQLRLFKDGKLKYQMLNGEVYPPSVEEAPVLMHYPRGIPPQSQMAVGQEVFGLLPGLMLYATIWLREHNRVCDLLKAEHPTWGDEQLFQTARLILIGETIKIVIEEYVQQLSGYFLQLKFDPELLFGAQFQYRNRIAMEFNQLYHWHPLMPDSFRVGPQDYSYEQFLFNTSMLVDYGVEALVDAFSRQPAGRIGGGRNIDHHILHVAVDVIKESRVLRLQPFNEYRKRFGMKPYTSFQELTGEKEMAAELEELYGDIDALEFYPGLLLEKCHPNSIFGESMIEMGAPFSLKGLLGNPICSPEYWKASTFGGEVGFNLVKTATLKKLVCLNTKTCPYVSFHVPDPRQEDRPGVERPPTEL

COX-2 = molecular target: T2, COX-2 (Homo sapiens, UniProt P35354); assay: biochemical; settings: for COX-2 S.I.: in vitro COX-2 selectivity index, IC50 (COX-1)/IC50 (COX-2)
T2 sequence (P35354 18-604): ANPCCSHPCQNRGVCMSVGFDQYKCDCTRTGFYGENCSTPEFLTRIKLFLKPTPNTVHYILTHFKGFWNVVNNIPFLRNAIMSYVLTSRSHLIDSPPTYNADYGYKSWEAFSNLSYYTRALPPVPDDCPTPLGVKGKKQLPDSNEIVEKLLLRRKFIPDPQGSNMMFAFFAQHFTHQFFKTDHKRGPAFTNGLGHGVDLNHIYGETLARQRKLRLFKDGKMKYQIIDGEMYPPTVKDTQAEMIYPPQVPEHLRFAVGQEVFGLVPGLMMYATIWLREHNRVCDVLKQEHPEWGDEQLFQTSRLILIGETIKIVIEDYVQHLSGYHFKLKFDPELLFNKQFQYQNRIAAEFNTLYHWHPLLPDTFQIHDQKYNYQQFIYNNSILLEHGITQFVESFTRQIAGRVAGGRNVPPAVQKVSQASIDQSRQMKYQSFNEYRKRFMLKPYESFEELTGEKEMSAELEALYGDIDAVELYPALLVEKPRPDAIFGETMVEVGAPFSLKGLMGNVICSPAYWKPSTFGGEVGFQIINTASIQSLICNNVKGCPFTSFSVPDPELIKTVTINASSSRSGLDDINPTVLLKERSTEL

[1] = test system: MCF7 human breast adenocarcinoma cell line; assay: MTT cell viability assay, MCF-7; type: cell-based; settings: MCF7, 48 h, read-out: MCF-7 IC50
aromatase (CYP19A) = molecular target: T3, aromatase (CYP19A) (Homo sapiens, UniProt P11511); assay: Aromatase; type: biochemical
T3 sequence (P11511 1-503): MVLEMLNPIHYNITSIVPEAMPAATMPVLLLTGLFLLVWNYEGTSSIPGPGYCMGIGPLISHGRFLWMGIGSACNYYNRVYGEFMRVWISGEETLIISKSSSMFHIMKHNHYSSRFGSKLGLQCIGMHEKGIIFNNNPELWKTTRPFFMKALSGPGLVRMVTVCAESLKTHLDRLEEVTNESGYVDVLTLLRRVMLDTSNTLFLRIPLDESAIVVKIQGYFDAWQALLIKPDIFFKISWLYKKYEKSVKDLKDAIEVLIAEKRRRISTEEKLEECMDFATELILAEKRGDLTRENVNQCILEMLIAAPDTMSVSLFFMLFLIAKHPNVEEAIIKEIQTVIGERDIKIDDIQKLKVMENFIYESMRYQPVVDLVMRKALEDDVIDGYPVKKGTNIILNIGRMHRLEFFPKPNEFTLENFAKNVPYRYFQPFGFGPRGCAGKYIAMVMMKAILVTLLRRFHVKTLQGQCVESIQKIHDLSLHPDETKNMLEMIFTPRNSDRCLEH

[2] = test system: A549 non-small cell lung cancer; assay: MTT cell viability assay, A549; type: cell-based; settings: read-out: A549 IC50
breast MCF7 cells = assay: Cell cycle analysis by flow cytometry; type: cell-based, human; settings: for cell cycle arrest phase: compound at its IC50; for %G0-G1 / %G2-M / %S: compound at its IC50, 24 h
In short: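 MCF7 breast cells were exposed to the test compound for 24 h, then rinsed with PBS, centrifuged and fixed in 70% ethanol. After a PBS wash they were suspended in 0.1 mg/mL RNase and stained with propidium iodide. Flow cytometry on a FACS Calibur measured DNA content to give G0/G1, S and G2/M distribution against negative control.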

B-RAF^V600E = B-RAF^V600E (Homo sapiens, UniProt P15056, V600E); assay: B-RAF^V600E Kinase Assay Kit; type: biochemical
MCF7 breast cells = assay: Apoptosis by Annexin-V-FITC/PI flow cytometry; type: cell-based, human; settings: for Apoptosis Early / Apoptosis Late / Apoptosis Total / Necrosis: compound at its IC50, 24 h; for late apoptosis increase compared to control: control 0.27% (late); for early apoptosis increase compared to control: control 0.41% (early)
In short: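 MCF7 breast cells were treated with the test compound for 24 h, then collected and rinsed twice with PBS. They were stained with Annexin-V-FITC plus propidium iodide for 30 min at room temperature in the dark. Analysis on a FACS Calibur flow cytometer gave early apoptotic, late apoptotic and necrotic fractions, compared against untreated control.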

EGFR = EGFR (Homo sapiens, UniProt P00533); assay: EGFR Kinase Assay Kit; type: biochemical
In short: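 Kinase kit assay. Each well held kinase buffer with DTT, ATP, and Poly(Glu:Tyr 4:1) PTK substrate (10 mg/ml stock). Test compound was added, and diluted EGFR enzyme started the reaction. Incubated 40 min at 30 °C, then Kinase-Glo Max reagent for 15 min at room temperature, and luminescence read. Controls were no-inhibitor wells and enzyme-free blanks.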

normal fibroblast F180 = assay: MTT cell viability assay, F180; type: cell-based; settings: F180, 48 h, read-out: F180 IC50
[3] = test system: Hep3b hepatocellular carcinoma cell line; assay: MTT cell viability assay, HEP-3B; type: cell-based; settings: Homo sapiens, 48 h, read-out: HEP-3B IC50
HCT116 colorectal cancer = assay: MTT cell viability assay, HCT-116; type: cell-based; settings: read-out: HCT-116 IC50, 48 h, mean of six values

Chain of EGFR (P00533 25-1210): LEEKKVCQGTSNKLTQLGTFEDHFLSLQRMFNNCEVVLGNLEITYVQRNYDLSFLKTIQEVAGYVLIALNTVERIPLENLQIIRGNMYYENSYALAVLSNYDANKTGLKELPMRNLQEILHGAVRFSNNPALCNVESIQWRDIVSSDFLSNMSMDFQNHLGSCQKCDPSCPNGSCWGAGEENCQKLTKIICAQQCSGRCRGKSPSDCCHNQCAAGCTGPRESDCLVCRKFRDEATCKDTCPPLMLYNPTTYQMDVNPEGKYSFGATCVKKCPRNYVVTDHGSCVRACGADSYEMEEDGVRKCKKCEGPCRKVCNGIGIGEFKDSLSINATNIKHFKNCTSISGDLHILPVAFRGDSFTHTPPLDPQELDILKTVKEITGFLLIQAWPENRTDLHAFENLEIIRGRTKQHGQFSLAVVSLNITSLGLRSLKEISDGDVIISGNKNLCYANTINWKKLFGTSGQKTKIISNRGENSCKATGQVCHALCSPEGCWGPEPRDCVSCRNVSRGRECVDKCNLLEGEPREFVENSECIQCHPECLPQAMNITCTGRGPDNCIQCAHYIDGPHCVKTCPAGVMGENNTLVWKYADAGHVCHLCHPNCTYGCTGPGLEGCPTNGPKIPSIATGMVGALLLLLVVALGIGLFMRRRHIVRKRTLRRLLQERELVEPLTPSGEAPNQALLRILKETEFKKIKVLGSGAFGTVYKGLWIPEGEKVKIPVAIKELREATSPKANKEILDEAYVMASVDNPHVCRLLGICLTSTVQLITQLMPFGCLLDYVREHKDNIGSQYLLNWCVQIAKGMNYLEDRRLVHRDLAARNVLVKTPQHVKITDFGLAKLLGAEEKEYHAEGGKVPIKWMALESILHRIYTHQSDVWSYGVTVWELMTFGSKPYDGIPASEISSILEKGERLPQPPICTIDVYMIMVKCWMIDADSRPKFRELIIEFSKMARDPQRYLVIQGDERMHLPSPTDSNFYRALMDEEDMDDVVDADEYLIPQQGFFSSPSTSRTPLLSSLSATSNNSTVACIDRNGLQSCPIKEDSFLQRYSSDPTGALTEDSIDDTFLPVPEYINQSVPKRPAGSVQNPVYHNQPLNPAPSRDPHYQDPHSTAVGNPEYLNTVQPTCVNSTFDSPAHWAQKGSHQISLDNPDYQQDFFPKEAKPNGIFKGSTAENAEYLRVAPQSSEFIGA
Chain of B-RAF^V600E (P15056 whole entry V600E): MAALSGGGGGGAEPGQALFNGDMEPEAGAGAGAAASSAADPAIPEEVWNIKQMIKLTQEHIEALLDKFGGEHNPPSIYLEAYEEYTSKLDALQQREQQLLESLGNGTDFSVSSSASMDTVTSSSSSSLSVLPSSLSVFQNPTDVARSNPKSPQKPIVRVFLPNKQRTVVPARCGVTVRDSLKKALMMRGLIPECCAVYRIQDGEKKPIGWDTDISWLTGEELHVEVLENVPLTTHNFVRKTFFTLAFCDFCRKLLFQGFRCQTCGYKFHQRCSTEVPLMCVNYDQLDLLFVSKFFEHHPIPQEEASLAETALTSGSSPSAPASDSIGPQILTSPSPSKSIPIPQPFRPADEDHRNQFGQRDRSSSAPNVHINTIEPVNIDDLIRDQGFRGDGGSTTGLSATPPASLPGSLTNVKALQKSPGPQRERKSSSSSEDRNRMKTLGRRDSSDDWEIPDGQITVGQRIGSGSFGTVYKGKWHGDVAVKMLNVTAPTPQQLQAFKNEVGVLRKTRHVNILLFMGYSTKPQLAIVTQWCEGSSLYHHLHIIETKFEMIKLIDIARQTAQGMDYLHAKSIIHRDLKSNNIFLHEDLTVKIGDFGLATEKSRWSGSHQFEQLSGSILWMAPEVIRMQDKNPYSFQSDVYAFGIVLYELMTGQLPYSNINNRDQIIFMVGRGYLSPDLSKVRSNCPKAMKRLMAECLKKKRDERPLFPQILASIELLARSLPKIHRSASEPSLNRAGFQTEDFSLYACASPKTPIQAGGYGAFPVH

IC50 (COX-1): 4.76 ± 0.034 µM
IC50 (COX-2): 0.394 ± 0.031 µM
COX-2 S.I. (COX-2): 12.08
Structure (SMILES): COc1ccc(-n2c(SC/C(=N/O)c3ccccc3)nnc2-c2nnn(-c3ccc(S(N)(=O)=O)cc3)c2C)cc1 [Compound 19g, (E)-4-(4-(5-((2-(hydroxyimino)-2-phenylethyl)thio)-4-(4-methoxyphenyl)-4H-1,2,4-triazol-3-yl)-5-methyl-1H-1,2,3-triazol-1-yl)benzenesulfonamide]

IC50 [1]: 15 µM
IC50 (aromatase (CYP19A)): 22.7 µM
IC50 ([2]; Homo sapiens, A549, 48 h): 4 µM
IC50 (COX-1): 8.6 ± 0.027 µM
IC50 (COX-2): 0.309 ± 0.071 µM
COX-2 S.I. (COX-2): 27.83
IC50 (B-RAF^V600E): 0.07 µM
IC50 (EGFR): 0.169 µM
Structure (SMILES): COc1ccc(-n2c(SC/C(=N/O)c3ccc(C)cc3)nnc2-c2nnn(-c3ccc(S(N)(=O)=O)cc3)c2C)cc1 [Compound 19h, (E)-4-(4-(5-((2-(hydroxyimino)-2-(p-tolyl)ethyl)thio)-4-(4-methoxyphenyl)-4H-1,2,4-triazol-3-yl)-5-methyl-1H-1,2,3-triazol-1-yl)benzenesulfonamide]
cell cycle arrest phase (breast MCF7 cells): cell cycle arrest at G2/M phase
%G0-G1 (breast MCF7 cells): 45.44%
%G2-M (breast MCF7 cells): 26.39%
%S (breast MCF7 cells): 28.17%
Apoptosis Early (MCF7 breast cells): 22.54%
Apoptosis Late (MCF7 breast cells): 14.91%
Apoptosis Total (MCF7 breast cells): 42.21
Necrosis (MCF7 breast cells): 4.76%
late apoptosis increase compared to control (MCF7 breast cells): 55.22 fold
early apoptosis increase compared to control (MCF7 breast cells): 54.97 fold
IC50 (normal fibroblast F180): 11.3 µM

IC50 (COX-1): 4.6 ± 0.048 µM
IC50 (COX-2): 0.363 ± 0.061 µM
COX-2 S.I. (COX-2): 12.67
Structure (SMILES): COc1ccc(/C(CSc2nnc(-c3nnn(-c4ccc(S(N)(=O)=O)cc4)c3C)n2-c2ccc(OC)cc2)=N\O)cc1 [Compound 19i, (E)-4-(4-(5-((2-(hydroxyimino)-2-(4-methoxyphenyl)ethyl)thio)-4-(4-methoxyphenyl)-4H-1,2,4-triazol-3-yl)-5-methyl-1H-1,2,3-triazol-1-yl)benzenesulfonamide]

IC50 (EGFR): 0.037 µM
Structure (SMILES): COC(=O)N[C@@H](C)CNc1nccc(-c2cn(C(C)C)nc2-c2cc(Cl)cc(NS(C)(=O)=O)c2F)n1 [Encorafenib, encorafenib, reference compound]

IC50 (COX-1): 3.43 ± 0.026 µM
IC50 (COX-2): 0.397 ± 0.025 µM
COX-2 S.I. (COX-2): 8.63
IC50 [3]: 4.5 µM
Structure (SMILES): COc1ccc(-n2c(SC/C(=N/O)c3ccc(Cl)cc3)nnc2-c2nnn(-c3ccc(S(N)(=O)=O)cc3)c2C)cc1 [Compound 19j, (E)-4-(4-(5-((2-(4-chlorophenyl)-2-(hydroxyimino)ethyl)thio)-4-(4-methoxyphenyl)-4H-1,2,4-triazol-3-yl)-5-methyl-1H-1,2,3-triazol-1-yl)benzenesulfonamide]

IC50 (COX-1): 4.42 ± 0.021 µM
IC50 (COX-2): 0.485 ± 0.048 µM
COX-2 S.I. (COX-2): 9.11
Structure (SMILES): Cc1ccc(/C(CSc2nnc(-c3nnn(-c4ccc(S(N)(=O)=O)cc4)c3C)n2-c2ccccc2)=N\O)cc1 [Compound 19b, (E)-4-(4-(5-((2-(hydroxyimino)-2-(p-tolyl)ethyl)thio)-4-phenyl-4H-1,2,4-triazol-3-yl)-5-methyl-1H-1,2,3-triazol-1-yl)benzenesulfonamide]

IC50 [1]: 0.3 µM
Structure (SMILES): COc1cccc2c1C(=O)c1c(O)c3c(c(O)c1C2=O)C[C@@](O)(C(=O)CO)C[C@@H]3O[C@H]1C[C@H](N)[C@H](O)[C@H](C)O1 [Doxorubicin, doxorubicin, reference compound]
IC50 (normal fibroblast F180): 4.28 µM

IC50 [1]: 14 µM
IC50 (aromatase (CYP19A)): 22.4 µM
IC50 ([2]; Homo sapiens, A549, 48 h): 4.5 µM
IC50 (COX-1): 10.7 ± 0.025 µM
IC50 (COX-2): 0.309 ± 0.041 µM
COX-2 S.I. (COX-2): 34.62
IC50 [3]: 4.5 to 14 µM
IC50 (B-RAF^V600E): 0.09 µM
IC50 (EGFR): 0.112 µM
Structure (SMILES): COc1ccc(/C(CSc2nnc(-c3nnn(-c4ccc(S(N)(=O)=O)cc4)c3C)n2-c2ccccc2)=N\O)cc1 [Compound 19c, (E)-4-(4-(5-((2-(hydroxyimino)-2-(4-methoxyphenyl)ethyl)thio)-4-phenyl-4H-1,2,4-triazol-3-yl)-5-methyl-1H-1,2,3-triazol-1-yl)benzenesulfonamide]
cell cycle arrest phase (breast MCF7 cells): cell cycle arrest at G2/M phase
%G0-G1 (breast MCF7 cells): 37.88%
%G2-M (breast MCF7 cells): 26.98%
%S (breast MCF7 cells): 35.14%
Apoptosis Early (MCF7 breast cells): 21.85%
Apoptosis Late (MCF7 breast cells): 12.36%
Apoptosis Total (MCF7 breast cells): 41.55
Necrosis (MCF7 breast cells): 7.34%
late apoptosis increase compared to control (MCF7 breast cells): 45.77 fold
early apoptosis increase compared to control (MCF7 breast cells): 53.29 fold
IC50 (normal fibroblast F180): 15.4 µM

IC50 (COX-1): 4.63 ± 0.023 µM
IC50 (COX-2): 0.437 ± 0.037 µM
COX-2 S.I. (COX-2): 10.59
Structure (SMILES): Cc1c(-c2nnc(SC/C(=N/O)c3ccc(Cl)cc3)n2-c2ccccc2)nnn1-c1ccc(S(N)(=O)=O)cc1 [Compound 19d, (E)-4-(4-(5-((2-(4-chlorophenyl)-2-(hydroxyimino)ethyl)thio)-4-phenyl-4H-1,2,4-triazol-3-yl)-5-methyl-1H-1,2,3-triazol-1-yl)benzenesulfonamide]

IC50 [3]: 3.5 µM
Structure (SMILES): CNC(=O)c1cc(Oc2ccc(NC(=O)Nc3ccc(Cl)c(C(F)(F)F)c3)cc2)ccn1 [Sorafenib, sorafenib, reference compound]

IC50 ([2]; MTT, 48 h, mean of six values): 6 µM
IC50 (HCT116 colorectal cancer): 4.8 µM
Structure (SMILES): O=c1[nH]cc(F)c(=O)[nH]1 [Compound 5-F.U., reference compound]

IC50 (COX-1): 4.84 ± 0.02 µM
IC50 (COX-2): 0.343 ± 0.07 µM
COX-2 S.I. (COX-2): 14.11
Structure (SMILES): Cc1c(-c2nnc(SC/C(=N/O)c3ccccc3)n2-c2ccccc2)nnn1-c1ccc(S(N)(=O)=O)cc1 [Compound 19a, (E)-4-(4-(5-((2-(hydroxyimino)-2-phenylethyl)thio)-4-phenyl-4H-1,2,4-triazol-3-yl)-5-methyl-1H-1,2,3-triazol-1-yl)benzenesulfonamide]
